Measured values from ChEMBL document CHEMBL3877241 (J Med Chem, 2016).
Calls of active or inactive are those of the source. The calls are words filed in the database; no cut-off is given here.

Columns and labels:
[1] = biological target: Tyrosine-protein kinase JAK3 (Homo sapiens) (UniProt P52333); assay: Inhibition of JAK3 (unknown origin) at 0.1 uM preincubated for 20 mins followed by [33P]ATP addition measured after 120 mins by Hotspot assay relative to control
Method in brief: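 Radiometric HotSpot kinase assay. Buffer: 20 mM HEPES pH 7.5, 10 mM MgCl2, 1 mM EGTA, 0.02% Brij35, 0.02 mg/mL BSA, 0.1 mM Na3VO4, 2 mM DTT, 1% DMSO. Compound added about 20 min before ATP/[33P]ATP (10 μM final). Reactions run 120 min at 25 °C, spotted on P81 filters and washed in phosphoric acid. Activity expressed relative to DMSO after background subtraction. Single-concentration panel at 100 nM in duplicate.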

[2] = biological target: Histone deacetylase 4 (Homo sapiens) (UniProt P56524); assay: Inhibition of human recombinant N-terminal GST-tagged C-terminal His-tagged HDAC4 (627 to 1084 residues) expressed in insect cells at 10 uM preincubated with enzyme followed by acetyl-Lys(trifluoroacetyl)-AMC substrate addition measured after 2 hrs by fluorescence assay relative to control
Method in brief: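 HDAC enzyme in 50 mM Tris-HCl pH 8.0, 137 mM NaCl, 2.7 mM KCl, 1 mM MgCl2 was pre-incubated with compound dosed from DMSO. The reaction was started with the class IIa substrate acetyl-Lys(trifluoroacetyl)-AMC and run 2 h at 30 °C. Developer with trichostatin A stopped it, and fluorescence (Ex/Em 360/460 nm) was read at plateau. Single test concentration 10 µM.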

Histone deacetylase 8 = Histone deacetylase 8 (Homo sapiens, UniProt Q9BY41); assay: Inhibition of human recombinant C-terminal His-tagged HDAC8 (1 to 377 residues) expressed in insect cells preincubated with enzyme followed by fluorogenic Arg-His-Lys(Ac)-Lys(Ac)-AMC substrate addition measured after 2 hrs by fluorescence assay
Histone deacetylase 8, sequence (Q9BY41 whole entry, the tested form may be a part): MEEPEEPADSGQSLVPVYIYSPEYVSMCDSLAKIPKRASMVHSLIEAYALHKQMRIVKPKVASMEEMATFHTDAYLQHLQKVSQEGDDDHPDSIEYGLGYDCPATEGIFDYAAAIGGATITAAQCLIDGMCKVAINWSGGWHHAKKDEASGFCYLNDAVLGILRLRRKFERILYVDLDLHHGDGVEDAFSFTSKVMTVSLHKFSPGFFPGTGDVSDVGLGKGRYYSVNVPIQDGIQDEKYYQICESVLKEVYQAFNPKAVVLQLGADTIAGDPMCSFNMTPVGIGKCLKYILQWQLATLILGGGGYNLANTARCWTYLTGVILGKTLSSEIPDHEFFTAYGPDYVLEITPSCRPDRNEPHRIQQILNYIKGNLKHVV
Method in brief: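 HDAC8 in 50 mM Tris-HCl pH 8.0, 137 mM NaCl, 2.7 mM KCl, 1 mM MgCl2 was pre-incubated with compound from DMSO. 50 µM Arg-His-Lys(Ac)-Lys(Ac) substrate was added and the reaction ran 2 h at 30 °C. Trichostatin A developer stopped it, with fluorescence read at Ex/Em 360/460 nm. IC50 from a 10-dose curve.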

[3] = biological target: Polyamine deacetylase HDAC10 (Homo sapiens, UniProt Q969S8); assay: Inhibition of HDAC10 (unknown origin) preincubated with enzyme followed by fluorogenic Arg-His-Lys-Lys(Ac)-AMC substrate addition measured after 2 hrs by fluorescence assay
Polyamine deacetylase HDAC10, sequence (Q969S8 whole entry, the tested form may be a part): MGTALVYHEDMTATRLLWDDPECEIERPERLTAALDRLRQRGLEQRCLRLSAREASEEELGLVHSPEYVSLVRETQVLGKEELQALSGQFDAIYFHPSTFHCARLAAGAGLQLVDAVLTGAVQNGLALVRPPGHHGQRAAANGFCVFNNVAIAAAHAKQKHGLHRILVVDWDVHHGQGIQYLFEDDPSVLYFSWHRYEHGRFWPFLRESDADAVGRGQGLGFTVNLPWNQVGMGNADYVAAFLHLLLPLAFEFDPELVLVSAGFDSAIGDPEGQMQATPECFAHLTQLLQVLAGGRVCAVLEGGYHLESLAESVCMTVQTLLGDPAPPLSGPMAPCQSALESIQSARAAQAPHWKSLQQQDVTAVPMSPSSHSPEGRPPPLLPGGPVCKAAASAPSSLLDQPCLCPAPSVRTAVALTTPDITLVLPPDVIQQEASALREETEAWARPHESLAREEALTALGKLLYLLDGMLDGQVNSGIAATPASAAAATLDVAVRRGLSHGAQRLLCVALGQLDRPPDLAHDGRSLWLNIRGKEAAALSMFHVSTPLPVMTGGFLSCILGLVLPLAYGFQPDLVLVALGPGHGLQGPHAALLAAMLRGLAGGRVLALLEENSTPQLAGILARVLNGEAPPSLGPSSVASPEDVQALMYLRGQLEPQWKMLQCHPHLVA

[4] = biological target: Mast/stem cell growth factor receptor Kit (Homo sapiens, UniProt P10721); assay: Inhibition of human KIT (I571 to D952 residues) expressed in bacterial expression system assessed as residual activity at 100 nM by KINOMEScan assay relative to control
Mast/stem cell growth factor receptor Kit, sequence (P10721 whole entry, the tested form may be a part): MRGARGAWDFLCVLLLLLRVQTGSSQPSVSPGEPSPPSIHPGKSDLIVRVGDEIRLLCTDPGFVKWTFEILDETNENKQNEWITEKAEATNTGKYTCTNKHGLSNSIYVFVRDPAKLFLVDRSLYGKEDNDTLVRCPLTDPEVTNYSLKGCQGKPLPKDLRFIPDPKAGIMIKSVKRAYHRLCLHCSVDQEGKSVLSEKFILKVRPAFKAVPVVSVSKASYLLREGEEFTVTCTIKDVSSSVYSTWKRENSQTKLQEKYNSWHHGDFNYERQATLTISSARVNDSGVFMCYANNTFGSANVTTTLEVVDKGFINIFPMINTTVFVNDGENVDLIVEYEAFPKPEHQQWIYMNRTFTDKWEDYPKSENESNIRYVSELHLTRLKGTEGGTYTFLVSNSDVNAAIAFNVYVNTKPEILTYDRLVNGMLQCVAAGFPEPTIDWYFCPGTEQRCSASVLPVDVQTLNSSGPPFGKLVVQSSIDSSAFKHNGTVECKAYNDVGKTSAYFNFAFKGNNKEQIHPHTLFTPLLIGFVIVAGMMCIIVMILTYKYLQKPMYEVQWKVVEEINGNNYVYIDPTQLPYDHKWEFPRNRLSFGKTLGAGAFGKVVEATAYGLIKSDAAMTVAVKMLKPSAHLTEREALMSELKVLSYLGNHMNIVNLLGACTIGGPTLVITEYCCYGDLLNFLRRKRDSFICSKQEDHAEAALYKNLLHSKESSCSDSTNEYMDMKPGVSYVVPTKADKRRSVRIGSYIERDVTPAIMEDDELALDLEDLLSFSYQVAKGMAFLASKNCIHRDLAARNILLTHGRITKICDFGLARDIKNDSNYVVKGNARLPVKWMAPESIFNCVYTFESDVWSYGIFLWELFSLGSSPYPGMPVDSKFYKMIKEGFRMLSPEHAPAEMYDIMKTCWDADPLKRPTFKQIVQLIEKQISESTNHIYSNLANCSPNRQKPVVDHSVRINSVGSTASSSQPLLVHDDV
Method in brief: (§1)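 Done by DiscoveRx as an ATP-site binding panel covering 97 kinases across the kinome. It measures binding rather than inhibition of phosphate transfer. The compound was tested at 100 nM, and the result is expressed as percent of control binding.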

[5] = system: Mast/stem cell growth factor receptor Kit (Homo sapiens), P10721 [V559D,T670I]; assay: Inhibition of human KIT (Y545 to D952 residues) V559D/T670I double mutant expressed in bacterial expression system assessed as residual activity at 100 nM by KINOMEScan assay relative to control; method in brief: as §1
Mast/stem cell growth factor receptor Kit (Homo sapiens), P10721 [V559D,T670I], sequence (P10721 whole entry V559D/T670I, the tested form may be a part): as the sequence (P10721 whole entry, the tested form may be a part) above, with V559D, T670I counted along it

[6] = Antiproliferative activity against human PC3 cells after 72 hrs by MTT assay; assay type: functional, cell-based; conditions: PC-3, 72 h
[7] = biological target: Mitogen-activated protein kinase 10 (Homo sapiens, UniProt P53779); assay: Inhibition of full length human MAPK10 (V28 to Q422 residues) expressed in mammalian expression system by KINOMEScan assay
Mitogen-activated protein kinase 10, sequence (P53779 whole entry, the tested form may be a part): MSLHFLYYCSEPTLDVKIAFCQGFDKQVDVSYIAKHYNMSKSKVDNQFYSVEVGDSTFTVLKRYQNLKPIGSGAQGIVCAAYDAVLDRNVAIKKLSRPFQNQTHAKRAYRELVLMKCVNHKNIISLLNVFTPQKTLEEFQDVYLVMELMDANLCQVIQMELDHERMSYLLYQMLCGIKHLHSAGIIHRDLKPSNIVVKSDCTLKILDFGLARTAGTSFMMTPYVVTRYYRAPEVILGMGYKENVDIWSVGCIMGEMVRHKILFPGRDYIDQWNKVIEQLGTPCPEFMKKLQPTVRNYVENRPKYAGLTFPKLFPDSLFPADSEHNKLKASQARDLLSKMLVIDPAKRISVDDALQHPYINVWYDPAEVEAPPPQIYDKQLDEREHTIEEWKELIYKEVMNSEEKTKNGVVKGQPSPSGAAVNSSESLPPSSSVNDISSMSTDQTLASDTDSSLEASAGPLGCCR

[8] = Growth inhibition of human HL60 cells at 4 uM relative to control; assay type: functional; conditions: HL-60, read-out: GI
[9] = Antiproliferative activity against human NKYS cells after 48 hrs by CellTiter-Glo assay; assay type: functional, cell-based
[10] = Antiproliferative activity against mouse TAMH cells after 24 hrs by CellTiter-Glo assay; assay type: ADME, cell-based
[11] = Therapeutic index, ratio of IC50 for mouse TAMH cells to IC50 for human cancer cells; conditions: cancer cell lines
[12] = biological target: Tyrosine-protein kinase JAK2 (Homo sapiens, UniProt O60674); assay: Inhibition of JAK2 in IL-6-stimulated human MOLM14 cells assessed as suppression of STAT3 phosphorylation at TY705 residue at 1.5 uM pretreated for 3 hrs followed by IL-6 stimulation by immunoblot method; assay type: cell-based; conditions: MOLM-14
Tyrosine-protein kinase JAK2, sequence (O60674 whole entry): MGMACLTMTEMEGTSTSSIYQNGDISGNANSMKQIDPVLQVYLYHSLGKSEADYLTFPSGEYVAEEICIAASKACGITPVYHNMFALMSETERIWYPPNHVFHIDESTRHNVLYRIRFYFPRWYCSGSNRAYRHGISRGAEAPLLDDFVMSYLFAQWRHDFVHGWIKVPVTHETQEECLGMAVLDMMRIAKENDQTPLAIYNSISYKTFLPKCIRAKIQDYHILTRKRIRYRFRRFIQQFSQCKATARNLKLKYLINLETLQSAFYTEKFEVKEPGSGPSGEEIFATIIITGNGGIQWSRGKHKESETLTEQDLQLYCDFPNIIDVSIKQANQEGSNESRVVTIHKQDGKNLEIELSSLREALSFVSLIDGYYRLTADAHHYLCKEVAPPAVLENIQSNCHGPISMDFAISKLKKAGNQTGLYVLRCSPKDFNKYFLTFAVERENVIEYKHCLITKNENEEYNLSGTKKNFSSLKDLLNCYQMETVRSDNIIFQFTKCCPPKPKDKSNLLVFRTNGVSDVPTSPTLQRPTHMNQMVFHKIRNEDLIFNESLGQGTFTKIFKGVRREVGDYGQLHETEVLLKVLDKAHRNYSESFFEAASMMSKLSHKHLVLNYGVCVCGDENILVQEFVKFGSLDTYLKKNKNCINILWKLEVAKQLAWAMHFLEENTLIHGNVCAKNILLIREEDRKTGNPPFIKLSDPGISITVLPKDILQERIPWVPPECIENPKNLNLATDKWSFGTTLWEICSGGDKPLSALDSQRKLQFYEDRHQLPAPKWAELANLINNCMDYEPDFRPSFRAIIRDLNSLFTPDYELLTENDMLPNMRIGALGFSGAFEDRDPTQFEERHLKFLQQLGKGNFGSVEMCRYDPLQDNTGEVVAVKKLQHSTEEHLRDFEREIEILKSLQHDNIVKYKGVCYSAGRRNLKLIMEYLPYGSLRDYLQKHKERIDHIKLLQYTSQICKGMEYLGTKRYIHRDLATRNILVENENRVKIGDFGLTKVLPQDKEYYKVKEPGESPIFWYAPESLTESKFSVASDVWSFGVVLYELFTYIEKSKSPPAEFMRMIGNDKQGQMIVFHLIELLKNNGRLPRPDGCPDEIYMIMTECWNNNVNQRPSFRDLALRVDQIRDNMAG
Method in brief: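 Cells (at least 3x10^6 per condition; KMS-12-BM or MOLM-14) pretreated with compound for 3 h, then stimulated with IL-6 10 ng/mL for 15 min. Cells lysed, equal protein run on SDS-PAGE and transferred to PVDF. Immunoblotted for p-STAT3 (Tyr705), with membranes re-probed for total STAT3. Reference JAK2 inhibitor control at 2 µM (KMS-12-BM) or 0.1 µM (MOLM-14).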

MOLM-14 = assay: Induction of apoptosis in human MOLM14 cells assessed as early apoptotic cells at 0.75 uM after 48 hrs by Annexin-V FITC/propidium iodide staining based flow cytometry (reference value: 3.6 to 3.7%); assay type: functional
Method in brief: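 MOLM-14 cells treated 48 h at the stated concentrations; doxorubicin as positive control. Stained with Annexin V-FITC and propidium iodide and analysed by flow cytometry (at least 10,000 events). Gated quadrants: Annexin V−/PI− viable, Annexin V+/PI− early apoptotic, Annexin V+/PI+ late apoptotic.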

[13] = Half life in rat liver microsomes at 3 uM preincubated for 5 mins followed by NADPH addition by LC-MS/MS analysis; assay type: ADME
Method in brief: (§2)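 Male and female rat liver microsomes (0.3 mg protein/mL final) with compound at 3 μM final in 0.1 M phosphate buffer pH 7.4. Preincubated 5 min at 37 °C, then started with NADPH (1 mM final). Sampled at 0, 5, 10, 15, 30 and 45 min and quenched with cold acetonitrile containing internal standard. Read by LC-MS/MS; run in triplicate; midazolam (3 μM) as positive control.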

[14] = Apparent intrinsic clearance in rat liver microsomes at 3 uM preincubated for 5 mins followed by NADPH addition measured after 45 mins by LC-MS/MS analysis; assay type: ADME; conditions: read-out: CLH(app); method in brief: as §2
[15] = system: Tyrosine-protein kinase JAK2 (Homo sapiens), O60674 [V617F]; assay: Inhibition of JAK2 V617F mutant in HEL 92.1.7 cells assessed as decrease in STAT5 phosphorylation at antiproliferative IC50 after 1 hr by immunoblot method; assay type: cell-based
Tyrosine-protein kinase JAK2 (Homo sapiens), O60674 [V617F], sequence (O60674 whole entry V617F): as the sequence (O60674 whole entry) above, with V617F counted along it
Method in brief: (§3)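 HEL92.1.7 cells seeded at 5x10^5/mL and treated 1 h at 0, 0.1, 0.5 and 1 μM. Lysed in RIPA with phosphatase/protease inhibitors, run on 10% SDS-PAGE and blotted to PVDF. Probed for acetyl-tubulin, acetyl-H3 (Lys9/Lys14), p-JAK2 (Y1007/1008) and p-STAT5 (Tyr694); membranes re-probed for tubulin, H3, JAK2 and STAT5. Quantified by densitometry.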

[16] = system: Tyrosine-protein kinase JAK2 (Homo sapiens), O60674 [V617F]; assay: Induction of JAK2 V617F mutant phosphorylation at Y1007/8 residues in HEL 92.1.7 cells at 0.1 to 1 uM after 1 hr by immunoblot method; assay type: cell-based; method in brief: as §3

Tyrosine-protein kinase JAK3 (Homo sapiens), sequence (P52333 whole entry): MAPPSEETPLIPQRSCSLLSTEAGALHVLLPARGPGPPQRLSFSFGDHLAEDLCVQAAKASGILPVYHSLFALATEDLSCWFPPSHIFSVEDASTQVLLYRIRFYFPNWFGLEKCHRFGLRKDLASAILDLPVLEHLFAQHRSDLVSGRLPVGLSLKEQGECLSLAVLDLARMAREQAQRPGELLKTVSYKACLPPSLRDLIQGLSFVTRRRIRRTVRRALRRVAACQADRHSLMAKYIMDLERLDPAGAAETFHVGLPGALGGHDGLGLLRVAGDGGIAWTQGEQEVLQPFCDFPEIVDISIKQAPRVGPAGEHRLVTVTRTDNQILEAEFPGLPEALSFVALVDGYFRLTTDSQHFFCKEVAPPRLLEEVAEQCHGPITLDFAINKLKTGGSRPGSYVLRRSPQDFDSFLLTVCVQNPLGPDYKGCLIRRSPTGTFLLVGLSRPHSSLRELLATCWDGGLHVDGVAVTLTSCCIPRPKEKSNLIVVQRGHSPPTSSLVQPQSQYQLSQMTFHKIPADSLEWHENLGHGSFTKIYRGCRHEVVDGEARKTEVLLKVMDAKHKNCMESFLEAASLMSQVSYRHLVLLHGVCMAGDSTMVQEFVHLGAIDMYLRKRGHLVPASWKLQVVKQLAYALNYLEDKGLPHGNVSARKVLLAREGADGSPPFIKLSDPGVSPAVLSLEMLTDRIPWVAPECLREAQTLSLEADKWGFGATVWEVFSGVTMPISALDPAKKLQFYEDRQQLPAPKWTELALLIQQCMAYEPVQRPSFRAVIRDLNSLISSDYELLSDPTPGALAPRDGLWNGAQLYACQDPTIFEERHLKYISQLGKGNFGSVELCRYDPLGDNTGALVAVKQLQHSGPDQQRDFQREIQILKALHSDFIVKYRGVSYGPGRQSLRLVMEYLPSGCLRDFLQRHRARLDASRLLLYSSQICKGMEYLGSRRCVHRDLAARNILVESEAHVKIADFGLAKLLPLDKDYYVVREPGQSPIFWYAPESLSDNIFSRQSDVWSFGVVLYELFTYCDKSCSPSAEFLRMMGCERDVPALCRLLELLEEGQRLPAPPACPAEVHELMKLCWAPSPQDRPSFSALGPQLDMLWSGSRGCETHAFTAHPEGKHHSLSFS

**Q.** For O=C(CCCCCCOc1ccc2cc1COC/C=C/COCc1cccc(c1)-c1ccnc(n1)N2)NO, which inhibition [1] is on record?
**A.** 55%

**Q.** And the inhibition [2]?
**A.** 8.6%

**Q.** What about the IC50 (Histone deacetylase 8) of the same compound?
**A.** 740 nM

**Q.** What about the IC50 [3] of the same compound?
**A.** 80 nM

**Q.** What about the Activity [4] of the same compound?
**A.** 21%

**Q.** What about the Activity [5] of the same compound?
**A.** 31%

**Q.** And the IC50 [6]?
**A.** 1700 nM

**Q.** What about the IC50 [7] of the same compound?
**A.** 1000 to 10000 nM

**Q.** What about the inhibition of growth at 4 µM [8] of the same compound?
**A.** 47%

**Q.** What about the IC50 [9] of the same compound?
**A.** 1080 nM

**Q.** What about the IC50 [10] of the same compound?
**A.** 9570 nM

**Q.** What about the selectivity ratio [11] of the same compound?
**A.** 8.7

**Q.** And the inhibition [12]?
**A.** Active

**Q.** And the Activity (MOLM-14)?
**A.** 13.3%

**Q.** And the half-life at 3 µM [13]?
**A.** 17.3 to 26.3 min

**Q.** And the CLint scaled at 3 µM [14]?
**A.** 178 to 272 mL/min/kg

**Q.** And the inhibition [15]?
**A.** Active

**Q.** What about the Activity [16] of the same compound?
**A.** Active
